The source of these data is ChEMBL document CHEMBL5380783, “N-Substituted l-Iminosugars for the Treatment of Sanfilippo Type B Syndrome” (J Med Chem, 2023).

The structures appear in SMILES notation. Activity calls are given as the source filed them. The rule behind the calls is not given here.

Data set [1] concerns SK-N-BE(2). The experiment in a line: Inhibition of heparan sulfate accumulation on cell membrane in NAGLU-silenced human SK-NBE cells clone at 20 uM incubated for 48 hrs by indirect immunofluorescence staining analysis. Type of data set: functional, cell-based. A digest of the protocol: (§1)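 Control and NAGLU-silenced SK-NBE clones grown on coverslips with 20 μM compound for 48 h. Fixed in 3.7% formaldehyde, permeabilized with saponin/BSA buffer, stained with anti-Lamp1 or anti-HS 10E4 for 1 h, then Alexa secondaries. Confocal imaging with 63× objective. Scored as percent cells with enlarged Lamp1 structures or membrane HS, plus mean fluorescence intensity, over 50 random cells from three experiments.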

Data set [2] concerns SK-N-BE(2). Kind of data set: Upregulation of NAGLU protein expression in human SK-NBE cells at 20 uM incubated for 24 hrs by western blot analysis. The format is functional, cell-based. The essentials:
(§2)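 Western blot of control SK-NBE clone and NAGLU-shRNA SK-NBE clone (RPMI, 10% FBS, puromycin 0.7 μg/mL) after 24 h at 20 μM. Lysis, Bradford assay, 50 μg per lane, nitrocellulose transfer, anti-NAGLU antibody overnight at 4 °C, HRP secondary and ECL. GAPDH re-probe for loading.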

The subject of data set [3] is Fibroblast. Kind of data set: Upregulation of NAGLU protein expression in Sanfilippo-B patient derived human fibroblast cells at 20 uM incubated for 24 hrs by western blot analysis. The format is functional, cell-based. A digest of the protocol:
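Sanfilippo B patient fibroblasts in DMEM, 10% FBS, treated 24 h with 20 μM compound. Lysates (50 μg per lane) blotted with anti-NAGLU antibody and HRP secondary with ECL detection; blots re-probed for β-actin as loading control.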

In data set [4] the test system is SK-N-BE(2). The experiment in a line: Inhibition of amyloid beta (1 to 42) accumulation in cytoplasm of NAGLU-silenced human SK-NBE cell clones at 20 uM incubated for 48 hrs by indirect immunofluorescence staining based analysis. Type of data set: functional. The essentials: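 NAGLU-silenced SK-NBE clone on coverslips, exposed to 20 μM compound for 48 h. Cells fixed in formaldehyde, permeabilized with saponin, stained with anti-Aβ1-42 antibody and fluorescent secondary, imaged by confocal microscopy. Cells bearing Aβ1-42-positive structures counted among 50 random cells from three independent experiments; untreated clone as comparator.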

Data set [5] deals with Fibroblast. Kind of data set: Inhibition of heparan sulfate accumulation on cell membrane in Sanfilippo-B patient derived human fibroblast cells at 20 uM incubated for 48 hrs by indirect immunofluorescence staining analysis. Type of data set: functional, cell-based. A digest of the protocol: (§3)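 HDFa, MPS IIIA, MPS IIIB and MPS I patient fibroblasts in DMEM, 10% FBS, grown 48 h on coverslips with 20 μM compound. Double immunostained for HS (10E4) and Lamp1 with DAPI, confocal imaging. Mean fluorescence intensity expressed relative to untreated cells (d-enantiomers: percent positive cells), 50 random cells from three experiments.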

Data set [6] deals with Fibroblast. The experiment in a line: Inhibition of lysosomal defects in Sanfilippo-B patient derived human fibroblast cells assessed as reduction in accumulation of enlarged LAMP1-positive lysosomal structures within the cytoplasm at 20 uM incubated for 48 hrs by LAMP1 staining based indirect immunofluorescence assay. Type of data set: functional, cell-based. A digest of the protocol:
as §3

For data set [7], the system named is HeLa. Kind of data set: Cytotoxicity against human HeLa cells assessed as reduction in cell viability at 20 uM incubated for 48 hrs by trypan blue exclusion method. The format is functional, cell-based. A digest of the protocol:
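HeLa cells seeded at 100,000 per well and grown overnight in complete RPMI. Exposed to 20 μM compound in the same medium for 48 h at 37 °C; untreated mock as control. Cells trypsinized, live cells counted by trypan blue exclusion on an automated counter. Means of three independent experiments, each in triplicate, with s.e.m.; Student's t-test, p < 0.05.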

For data set [8], the system named is Fibroblast. The experiment in a line: Inhibition of lysosomal defects in MPS-1 patient derived human fibroblast cells assessed as reduction in accumulation of enlarged LAMP1-positive lysosomal structures within the cytoplasm at 40 uM incubated for 48 hrs by LAMP1 staining based indirect immunofluorescence assay. Type of data set: functional, cell-based. A digest of the protocol: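 MPS I patient fibroblasts grown on coverslips with 40 μM compound for 48 h. Immunostained for HS (10E4) and Lamp1 with DAPI, imaged by confocal microscopy. Mean fluorescence intensity expressed relative to untreated cells, 50 random cells from three independent experiments.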

Data set [9] concerns SK-N-BE(2). The experiment in a line: Inhibition of lysosomal defects in NAGLU-silenced human SK-NBE cell clones assessed as reduction in accumulation of enlarged LAMP1-positive lysosomal structures within the cytoplasm at 20 uM incubated for 48 hrs by LAMP1 staining based indirect immunofluorescence assay. The format is functional. The essentials:
as §1

For data set [10], the system named is SK-N-BE(2). The experiment in a line: Inhibition of lysosomal defects in NAGLU-silenced human SK-NBE cell clones assessed as dispersion of lysosomes all over the cytoplasm at 20 uM incubated for 48 hrs by LAMP1 staining based indirect immunofluorescence assay. Type of data set: functional. A digest of the protocol: as §1
Data set [11] has as its system SK-N-BE(2). Kind of data set: Upregulation of NAGLU protein expression in NAGLU-silenced human SK-NBE cell clones at 20 uM incubated for 24 hrs by western blot analysis. Type of data set: functional, cell-based. A digest of the protocol:
as §2
For orientation: In western blotting, separated proteins are transferred to a membrane and probed.

For data set [12], the system named is Fibroblast. Kind of data set: Inhibition of heparan sulfate accumulation on cell membrane in MPS-1 patient derived human fibroblast cells at 20 uM incubated for 48 hrs by indirect immunofluorescence staining analysis. Type of data set: functional, cell-based. A digest of the protocol: as §3
Data set [13] has as its system HeLa. The experiment in a line: Downregulation of SDC2 protein expression in human HeLa cells at 20 uM incubated for 24 hrs by western blot analysis. The format is functional, cell-based.
The subject of data set [14] is HaCaT. The experiment in a line: Cytotoxicity against human HaCaT cells assessed as induction of apoptosis upto 100 uM. The format is toxicity, cell-based.
A short description of data set [15]: Cytotoxicity against human CuFi cells assessed as induction of apoptosis upto 100 uM. The format is toxicity, cell-based.
For data set [16], the system named is SK-N-BE(2). The experiment in a line: Effect on lysosome size and distribution in human SK-NBE cell clone assessed as at 20 uM incubated for 48 hrs by LAMP1 staining based indirect immunofluorescence assay. The format is functional. A digest of the protocol:
as §1

The subject of data set [17] is Fibroblast. The experiment in a line: Effect on heparan sulfate changes in human fibroblast cells at 20 uM incubated for 48 hrs by indirect immunofluorescence staining analysis. The format is functional, cell-based. The essentials:
as §3

Data set [18] concerns Fibroblast. The experiment in a line: Inhibition of lysosomal defects in Sanfilippo-A patient derived human fibroblast cells assessed as reduction in accumulation of enlarged LAMP1-positive lysosomal structures within the cytoplasm at 20 uM incubated for 48 hrs by LAMP1 staining based indirect immunofluorescence assay. Type of data set: functional, cell-based. The essentials: as §3

For data set [19], the system named is SK-N-BE(2). The experiment in a line: Effect on heparan sulfate changes in human SK-NBE cell membrane at 20 uM incubated for 48 hrs by indirect immunofluorescence staining analysis. Type of data set: functional, cell-based. A digest of the protocol:
as §1

The subject of data set [20] is Fibroblast. The experiment in a line: Inhibition of lysosomal defects in Sanfilippo-B patient derived human fibroblast cells assessed as dispersion of lysosomes all over the cytoplasm at 20 uM incubated for 48 hrs by LAMP1 staining based indirect immunofluorescence assay. The format is functional, cell-based. The essentials: as §3
The test system of data set [21] is HeLa. The experiment in a line: Upregulation of NAGLU protein expression in human HeLa cells at 20 uM incubated for 24 hrs by western blot analysis. Type of data set: functional, cell-based.

Take `COCCCCCCCCCN1C[C@@H](O)[C@H](O)[C@@H](O)[C@@H]1CO.Cl`: the inhibition result in [1], in data set [4], in data set [5], in [6], in data set [8] and in [9] was “Active” in each case. The inhibition entry in data set [10], in data set [18] and in data set [20] was “Active” in each case. In addition, the outcome in data set [2], in [3], in data set [7] and in data set [21] was Active. In addition, the result in data set [11], in data set [16], in [17] and in data set [19] was inactive. Also, the inhibition entry in data set [12] and in data set [13] was “inactive” in each case. Moreover, the Activity entry in data set [14] and in data set [15] was “Non-Toxic” in each case.

Regarding `Cl.OC[C@H]1[C@H](O)[C@@H](O)[C@H](O)CN1CCCCCOCC12CC3CC(CC(C3)C1)C2`, the inhibition result in data set [1], in data set [4], in [5], in data set [6], in data set [8] and in data set [9] was “Active” in each case. Besides, the inhibition result in data set [10], in [18] and in data set [20] was “Active” throughout. In addition, the outcome in data set [2], in [3], in data set [7] and in data set [21] was Active. Also, the result in data set [11], in [16], in [17] and in [19] was inactive. The inhibition entry in data set [12] and in data set [13] was “inactive” each time. The Activity result in data set [14] and in data set [15] was “Non-Toxic” each time.

For the compound `CCCCN1C[C@@H](O)[C@H](O)[C@@H](O)[C@@H]1CO.Cl`, the inhibition entry in data set [1], in [4], in data set [5], in [6], in data set [8] and in [9] was “Active” each time. Moreover, the inhibition result in [10], in data set [18] and in [20] was “Active” each time. Also, the outcome in [2], in data set [3], in data set [7] and in data set [21] was Active. For the same compound, the outcome in data set [11], in [16], in [17] and in data set [19] was inactive. Besides, the inhibition entry in data set [12] and in [13] was “inactive” in each case. The Activity entry in data set [14] and in data set [15] was “Non-Toxic” in each case.

For the compound `Cl.OC[C@@H]1NC[C@@H](O)[C@H](O)[C@H]1O`, the inhibition result in [1], in data set [4], in data set [5], in data set [6], in data set [8] and in [9] was “Active” in each case. Also, the inhibition result in [10], in data set [18] and in data set [20] was “Active” in each case. The result in data set [2], in [3], in [7] and in data set [21] was Active. Further, the outcome in data set [11], in data set [16], in data set [17] and in data set [19] was inactive. Besides, the inhibition result in data set [12] and in data set [13] was “inactive” each time. Also, the Activity entry in data set [14] and in data set [15] was “Non-Toxic” each time.
